Hits are enriched below; roughly 3% of the tested compounds scored in any of these assays.
NR3A LBD binder = NR3A (human) ligand-binding domain modulation; NR3A LBD differential scanning fluorimetry, Tm shift; 0% = protein alone, 100% = glycine-bound protein; Tm shift relative to glycine control, % at 25 µM; 2.5% of 340,000 active; AID 1259313;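 active = melting temperature shift of at least 10% of the positive control shift, at one fixed dose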
NPR1 activator = GC-A (human) enzyme activation; P16066; HEK293 GC-A cells, cGMP TR-FRET, EC30 ANP; 0% at EC30 ANP, 100% saturating ANP; activation, % at 10 µM; 0.14% of 370,000 active; AID 1671463; in the data active = activation above about 40%
JMJD2C inh = human JMJD2C demethylase inhibition | AID 2099 | inhibition, % at 2.35 µM | GST-JMJD2C(1-420) H3K9me3 demethylation, DELFIA europium | 0.069% of 330,000 active | Q9H3R0;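 active = more than half of a compound's replicate wells show inhibition beyond 50%, single wells judged on their own value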;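 also: signal counts dimethyl H3K9 product captured on neutravidin plate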
GC-B act = GC-B (human) receptor activation. activation, % at 10 µM. AID 1920062. P20594. 0.11% of 370,000 active. HEK293-GC-B cells, CNP EC30, cGMP TR-FRET; 0% at EC30 CNP, 100% saturating CNP;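 active = activation at 10 µM reaching about 35% in either raw or pattern-adjusted values, limit read from the data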
Hep lipid drop = hepatic lipid droplet formation modulation; AML12 mouse hepatocytes, oleate lipid droplets, BODIPY imaging; inhibition, % at 6.5 µM; 0.4% of 240,000 active;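 active = lipid droplet intensity inhibited by at least 50%, with more than 500 cells counted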
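Assay system: AML12 mouse liver cells | Compound: 6.5 µM single-point dosing | Schedule: Overnight exposure | Technique: Fluorescence imaging, 20x objective, two fields per well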
aDG glyco act = alpha-DG glycosylation activation. Pro5-aDG cells, alpha-DG glycosylation AlphaScreen (IIH6); 0% Pro5, 100% B10-LARGE cell signal. activation, % at 10 µM. 0.22% of 360,000 active;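 active = activation of at least 8% versus controls, or a plate z-score of at least 8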;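 also: Pro5 are CHO cells carrying HIG-tagged alpha-DG that lacks glycosylation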
A number is an active result; i = inactive; nt = no result given.

SMILES | NR3A LBD binder | NPR1 activator | JMJD2C inh | GC-B act | Hep lipid drop | aDG glyco act
CCC(CC)C(C(=O)NCc1ccccc1)N1CCN(c2cccc(C)c2C)CC1 (stereo not drawn) | nt | i | nt | i | nt | i
CNc1ccc(-c2cccc([N+](=O)[O-])c2)cn1 | nt | i | nt | i | nt | i
S=C1SCCCN1Cc1ccc(Cl)cc1 | nt | i | nt | i | nt | i
COc1cc(/C(C)=N\NC(N)=S)cc(OC)c1OC | i | i | i | i | i | i
O=C1C=C(c2ccc3[nH]ccc3c2)C[C@@H](c2ccc(F)cc2)C1 | 21.3 | i | i | 35.5 | nt | i
Cc1nnsc1SCCNC(=O)Nc1ccc(Cl)cc1 | 28 | i | i | i | i | i
CC1CC(C)CN(CCCNC(=O)c2ccc3c(c2)ncn3C2CCCC2)C1 (stereo not drawn) | i | i | i | i | i | i
C/C(CC(=O)Nc1ccc(Cl)c(C(F)(F)F)c1)=N\NC(=O)c1ccccc1O | 24 | i | i | i | i | i
COc1ccccc1/C=C/C(=O)OCC(=O)N1c2ccccc2CC1C (stereo not drawn) | i | i | i | i | nt | i
Cc1[nH][nH]c(=O)c1C(c1c(C)[nH][nH]c1=O)c1cn(Cc2cccc3ccccc23)c2ccccc12 | i | i | 68.1 | i | nt | i
CCCCOc1ccc(-c2cc(C(=O)NNC(=S)NCC)c3ccccc3n2)cc1 | 17 | i | i | i | i | i
Cc1ccc(-c2cnc(C(O)c3ccc(Cl)cc3C)[nH]2)cc1 (stereo not drawn) | nt | i | nt | i | nt | i
COc1cc(NC(=O)NC2CCCCN(Cc3ccc(Cl)cc3)C2=O)cc(OC)c1 (stereo not drawn) | nt | i | nt | i | nt | nt
O=C(N[C@H](C(=O)N1CCC[C@H]1C(=O)NC1CCCC1)c1ccccc1)c1ccc(Cl)cc1Cl | nt | i | nt | i | nt | nt
O=C(NCc1cccc2[nH]ccc12)C1CCC(=O)N(CCc2ccc(Cl)cc2)C1 (stereo not drawn) | 11 | i | i | i | i | i
O=C(Nc1ccc2oc(-c3ccccc3Cl)nc2c1)c1cncc(Br)c1 | 12 | i | i | i | nt | i
O=C(Nc1ccc(Nc2ccccc2)cc1)c1ccc(Br)cc1 | 36 | i | i | i | i | i
COc1ccc(OC2C(=O)N(CCc3ccc(OC)c(OC)c3)C2c2ccc3c(c2)OCO3)cc1 (stereo not drawn) | i | i | i | i | i | i
CC(CNC(=O)[C@@H](Cc1ccccc1)NC(=O)CC[C@H]1O[C@@H](n2ccc(=O)[nH]c2=O)[C@H](O)[C@@H]1O)c1ccccc1 (stereo partly drawn) | nt | i | nt | i | nt | i
O=C(O)CCN1C(=O)/C(=C\c2cccc(Oc3ccccc3)c2)SC1=S | 14 | i | i | i | i | i
COc1ccc(C(=O)Nc2ccc(NC(=O)c3ccccc3)cc2)cc1S(=O)(=O)N1CCOCC1 | 32.3 | i | i | i | i | i
CC(OC(=O)c1cc(Br)ccc1O)C(=O)Nc1ccc(S(=O)(=O)N2CCCC2)cc1 (stereo not drawn) | 10.5 | i | i | i | nt | i
COc1cc(C(=O)Nc2cccc(-c3nc4ccccc4o3)c2C)cc(OC)c1OC | i | i | i | i | nt | i
FC(F)(F)c1cccc(NC(=S)NC(c2ccccc2)c2ccccc2)c1 | 30 | i | i | i | i | i
COc1cc(C2c3c([nH]c(=O)[nH]c3=O)Nc3ccc4ccccc4c32)ccc1O (stereo not drawn) | 27 | i | i | i | i | i
SMILES | NR3A LBD binder | NPR1 activator | JMJD2C inh | GC-B act | Hep lipid drop | aDG glyco act
O=C(COc1ccc(/C=N/NS(=O)(=O)c2ccccc2)cc1)NCc1ccccc1 | i | i | i | i | nt | i
CC(C)=CCc1c(O)cc(O)c2c(=O)c3c(CC=C(C)C)c(O)ccc3oc12 | 26 | nt | i | nt | nt | nt
CC(=O)Nc1ccc(Nc2nc(-c3c(C)nc4ccccn34)cs2)cc1 | 13 | i | i | i | nt | i
Cc1ccc(NC(=O)c2ccc(NS(=O)(=O)c3c(C)noc3C)cc2)cc1C | 30 | i | i | i | i | i
CC(=O)Nc1ccc(C2=NNC(=Nc3cccc(S(=O)(=O)N(C)C)c3)SC2)cc1 | 12.1 | nt | i | nt | i | i
COc1ccc(Nc2nc(Cl)nc(NCc3ccco3)n2)c(OC)c1 | i | i | i | i | nt | i
COc1ccc2cc(C(=O)NCCO)sc(=O)c2c1OC | i | i | i | i | i | i
COCCCN1C(=O)[C@H](CC(=O)NCCC(C)C)[C@]2(C(=O)OC)CCCCC=C12 | nt | i | nt | i | nt | nt
Cc1ccc(C(=O)N2CCCCC2)cc1S(=O)(=O)N1CCCCCC1 | i | i | i | i | i | i
Cc1ccc(S(=O)(=O)Nc2ccccc2C(C(=O)OC(C)(C)C)C(=O)OC(C)(C)C)cc1 | nt | i | nt | i | nt | i
Cc1cc(C)cc(C(=O)OCCCN(C)C2CN(Cc3cn(Cc4cccc(F)c4)nn3)S(=O)(=O)C2)c1 (stereo not drawn) | nt | i | nt | i | nt | nt
Cc1ccc(C(C)c2c(C)c([N+](=O)[O-])cc(C)c2[N+](=O)[O-])cn1 (stereo not drawn) | i | i | i | i | i | i
C=CCn1c(=NC(=O)c2ccc(S(=O)(=O)N3CCc4ccccc4C3)cc2)sc2cc(S(N)(=O)=O)ccc21 | 19 | i | i | i | i | i
Oc1ccc(/C=N/N=C(c2ccccc2)c2ccccc2)c(O)c1O | i | i | i | i | i | i
CN(C)S(=O)(=O)c1cccc(-c2nn(-c3ccccc3)cc2/C=C(\C#N)c2nc3ccccc3[nH]2)c1 | i | i | i | i | i | i
Cc1ccc(C(=O)Nc2nc3ccccc3s2)s1 | 18 | i | i | i | i | i
O=S(=O)(Nc1nc2ccccc2nc1N1CCN(c2ccccc2F)CC1)c1ccc(Cl)cc1 | 21 | i | i | i | i | i
CC(=O)c1ccc(OCC(=O)OCC(=O)Nc2sccc2C(N)=O)cc1 | i | i | i | i | nt | i
CN1CCN(C(=O)c2ccc(N3CCCC3=O)cc2)CC1 | 333.5 | i | i | i | i | i
COC(=O)c1cc2c(c3c4cc(F)ccc4n(S(=O)(=O)c4ccc(C)cc4)c13)C(=O)N(Cc1ccccc1OC)C2 | nt | i | nt | i | nt | nt
CCN(CC)C(=O)Cn1nc(Cc2ccncc2)c2ccccc2c1=O | nt | i | nt | i | nt | nt
CC(C)c1ccc(Nc2nc(Cl)nc(NCc3ccco3)n2)cc1 | i | i | i | i | i | i
CC(C)CCNc1nnnc2c1sc1nc(N3CCOCC3)c3c(c12)CC(C)(C)SC3 | i | 51.7 | i | 57.2 | i | i
CC(C)(C)C1CCC2(CC1)C(C#N)=C(SCC(=O)NC1CCCCC1)NC(=O)C2C#N (stereo not drawn) | 12.4 | i | i | i | i | i
Cc1nc2ccc(C(=O)N3CCN(C(=O)C(Cl)Cl)CC3)cc2n1C1CCCC1 | nt | i | nt | i | nt | nt
SMILES | NR3A LBD binder | NPR1 activator | JMJD2C inh | GC-B act | Hep lipid drop | aDG glyco act
COc1cc(/C=C/c2nc3ccccc3c(=O)[nH]2)ccc1O | nt | i | nt | i | nt | i
O=C(COC(=O)c1c(Cl)cccc1Cl)Nc1ccccc1Br | 15 | i | i | i | i | i
O=C(CSc1nc2[nH]ncc2c(=O)[nH]1)Nc1ccc(Cl)cc1 | 25 | i | i | i | nt | i
O=C(Nc1ccc(-c2nc3ncccc3o2)cc1)c1ccc(Br)o1 | i | i | i | i | 56 | i
CC(C)(C)c1ccc(C(=O)Nc2ccc(S(=O)(=O)Nc3cnc4ccccc4n3)cc2)cc1 | 13 | i | i | i | i | i
C[C@H](CO)N1C[C@H](C)[C@@H](CN(C)S(=O)(=O)c2ccc(F)cc2)Oc2ccc(NC(=O)C3CCCCC3)cc2C1=O | i | i | nt | i | nt | i
CC(=O)Nc1ccc(S(=O)(=O)Oc2cccc(/C=C3\SC(N)=NC3=O)c2)cc1 | 36.2 | i | i | i | i | i

Screening data as filed in PubChem.
